Measurements from ChEMBL document CHEMBL6134795, “Mannich reaction mediated derivatization of chromones and their biological evaluations as putative multipotent ligands for the treatment of Alzheimer's disease” (RSC Med Chem, 2024).

How the values were obtained:
Cholinesterase [1] = target: T1, Cholinesterase (Homo sapiens, UniProt P06276); assay: Inhibition of recombinant BuChE (unknown origin) using BTCI as substrate at 20 uM preincubated for 30 mins followed by substrate addition by TECAN multiplate reader analysis relative to control
How it was run: (§1)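 Ellman method as for AChE, using butyrylcholinesterase with BTCI as substrate. Enzyme and compound preincubated 30 min at 37 °C in a CO2 incubator, then DTNB and BTCI added; absorbance read at 417 nm. Screening at 20 μM as % inhibition; IC50 for compounds exceeding 50% inhibition at 20 μM. Triplicate.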

[2] = target: Amyloid-beta precursor protein (Homo sapiens) (UniProt P05067); assay: Inhibition of self-induced amyloid beta (1 to 42 residues) (unknown origin) aggregation at 20 uM incubated at 48 hrs by fluorimetry-based thioflavin T assay
How it was run: (§2)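 Aβ1-42 pretreated with HFIP (1 mg mL−1) and dried, then incubated with compound (20 μM) at 37 °C for 24 h; an aliquot transferred and incubated further to 48 h. Glycine–NaOH buffer pH 8.0 with 5 μM ThT added; fluorescence read at 440–485 nm. % inhibition calculated against the Aβ-only control taken as 0%.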

[3] = target: Amyloid-beta precursor protein (Homo sapiens) (UniProt P05067); assay: Inhibition of self-induced amyloid beta (1 to 42 residues) (unknown origin) aggregation at 20 uM incubated at 24 hrs by fluorimetry-based thioflavin T assay; how it was run: as §2
[4] = target: T2, Amine oxidase [flavin-containing] B (Homo sapiens, UniProt P27338); assay: Inhibition of recombinant MAO-B (unknown origin) at 20 uM preincubated for 30 mins followed substrate addition by Amplex Red reagent based fluorescence analysis relative to control
T2 sequence (P27338 whole entry): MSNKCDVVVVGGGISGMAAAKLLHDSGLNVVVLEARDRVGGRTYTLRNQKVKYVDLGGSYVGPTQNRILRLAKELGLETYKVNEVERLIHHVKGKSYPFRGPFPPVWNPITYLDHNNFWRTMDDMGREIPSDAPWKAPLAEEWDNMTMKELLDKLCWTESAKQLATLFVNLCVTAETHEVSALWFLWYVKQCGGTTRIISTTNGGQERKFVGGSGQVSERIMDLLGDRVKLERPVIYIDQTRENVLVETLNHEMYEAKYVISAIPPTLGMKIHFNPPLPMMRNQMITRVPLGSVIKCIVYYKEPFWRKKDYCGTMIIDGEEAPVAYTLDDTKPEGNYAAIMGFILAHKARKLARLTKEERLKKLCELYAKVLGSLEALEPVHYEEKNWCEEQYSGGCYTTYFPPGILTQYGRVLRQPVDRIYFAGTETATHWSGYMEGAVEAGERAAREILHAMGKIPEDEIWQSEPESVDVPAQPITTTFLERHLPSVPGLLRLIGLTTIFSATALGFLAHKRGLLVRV
How it was run: (§3)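 Recombinant MAO enzyme preincubated with compound 30 min at 37 °C; substrate, HRP and Amplex Red working solution then added; H2O2 formation read at 37 °C by fluorescence, ex 545/em 590 nm. Screening at 20 μM as % inhibition versus control; IC50 only for compounds above 50% inhibition at 20 μM; triplicate (n = 3).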

SH-SY5Y [5] = assay: Inhibition of ROS production in human SH-SY5Y cells assessed as intracellular ROS level at 1 uM incubated for 24 hrs by DCF-DA staining based fluorescence analysis relative to control; format: functional
How it was run: (§4)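 Cultured SH-SY5Y cells exposed to compound (1, 5, 25 μM) for 24 h; intracellular ROS detected with DCF-DA, which is converted to fluorescent 2,7-DCF, read at ex 478/em 518 nm. Inhibition is expressed relative to control. Mean ± SD of triplicate or more independent experiments.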

SH-SY5Y [6] = assay: Neuroprotective activity against 6-OHDA-induced cytotoxicity in human SH-SY5Y cells assessed as cell viability at 25 uM incubated for 24 hrs followed by exposure to 6-OHDA by MTT assay relative to control; format: functional; conditions: read-out: Activity
How it was run: (§5)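 SH-SY5Y cells treated with compound (1, 5, 25 μM) and challenged with 6-OHDA; cultured 24 h at 37 °C under humidified 5% CO2. Viability measured by MTT as formazan absorbance at 594 nm and expressed relative to control.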

SH-SY5Y [7] = assay: Cytotoxicity against human SH-SY5Y cells assessed as reduction in cell viability at 1 to 25 uM by MTT assay; format: functional, cell-based; conditions: dose 1-25 µM
How it was run: (§6)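 SH-SY5Y cells (DMEM/F-12 with 10% FBS, 1% horse serum, 1% penicillin) preincubated 24 h with compound at 1, 5 or 25 μM; MTT converted to formazan, solubilised in DMSO, absorbance read at 595 nm; viability expressed as percentage of untreated control.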

[8] = target: T2, Amine oxidase [flavin-containing] B; assay: Inhibition of recombinant MAO-B (unknown origin) preincubated for 30 mins followed substrate addition by Amplex Red reagent based fluorescence analysis
Cholinesterase [9] = target: T1, Cholinesterase; assay: Inhibition of recombinant BuChE (unknown origin) using BTCI as substrate preincubated for 30 mins followed by substrate addition by TECAN multiplate reader analysis; how it was run: as §1
[10] = target: T2, Amine oxidase [flavin-containing] B; assay: Reversible inhibition of MAO-B (unknown origin) assessed as residual activity at 1 times IC50 incubated for 30 mins by dilution method relative to control; conditions: 0.5 h
SH-SY5Y [11] = assay: Neuroprotective activity against 6-OHDA-induced cytotoxicity in human SH-SY5Y cells assessed as cell viability at 1 uM incubated for 24 hrs followed by exposure to 6-OHDA by MTT assay relative to control; format: functional; conditions: read-out: Activity; how it was run: as §5
[12] = target: T2, Amine oxidase [flavin-containing] B; assay: Reversible inhibition of MAO-B (unknown origin) assessed as residual activity at 10 times IC50 incubated for 30 mins by dilution method relative to control; conditions: 0.5 h
Acetylcholinesterase [13] = target: T3, Acetylcholinesterase (Homo sapiens, UniProt P22303); assay: Reversible inhibition of AChE (unknown origin) assessed as residual activity at 1 times IC50 incubated for 30 mins by dilution method relative to control
How it was run: (§7)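 Samples then diluted 100-fold with substrate, giving final inhibitor levels of 0.1× and 1× IC50. Recovered activity measured relative to control; triplicate.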

Acetylcholinesterase [14] = target: T3, Acetylcholinesterase; assay: Reversible inhibition of AChE (unknown origin) assessed as residual activity at 10 times IC50 incubated for 30 mins by dilution method relative to control; how it was run: as §7
SH-SY5Y [15] = assay: Cytotoxicity against human SH-SY5Y cells assessed as cell viability at 25 uM by MTT assay relative to control; format: functional; conditions: read-out: Activity; how it was run: as §6
SH-SY5Y [16] = assay: Cytotoxicity against human SH-SY5Y cells assessed as cell viability at 1 uM by MTT assay relative to control; format: functional; conditions: read-out: Activity; how it was run: as §6
Acetylcholinesterase [17] = target: T3, Acetylcholinesterase; assay: Reversible inhibition of AChE (unknown origin) assessed as residual activity at 100 times IC50 incubated for 30 mins by dilution method relative to control; how it was run: as §7
Acetylcholinesterase [18] = target: T3, Acetylcholinesterase; assay: Reversible inhibition of AChE (unknown origin) assessed as residual activity at 0.1 times IC50 incubated for 30 mins by dilution method relative to control; how it was run: as §7
SH-SY5Y [19] = assay: Inhibition of ROS production in human SH-SY5Y cells assessed as intracellular ROS level at 25 uM incubated for 24 hrs by DCF-DA staining based fluorescence analysis relative to control; format: functional; how it was run: as §4
[20] = target: T2, Amine oxidase [flavin-containing] B; assay: Reversible inhibition of MAO-B (unknown origin) assessed as residual activity at 100 times IC50 incubated for 30 mins by dilution method relative to control; conditions: 0.5 h
SH-SY5Y [21] = assay: Inhibition of ROS production in human SH-SY5Y cells assessed as intracellular ROS level at 5 uM incubated for 24 hrs by DCF-DA staining based fluorescence analysis relative to control; format: functional; how it was run: as §4
[22] = target: T2, Amine oxidase [flavin-containing] B; assay: Reversible inhibition of MAO-B (unknown origin) assessed as residual activity at 0.1 times IC50 incubated for 30 mins by dilution method relative to control; conditions: 0.5 h
SH-SY5Y [23] = assay: Neuroprotective activity against 6-OHDA-induced cytotoxicity in human SH-SY5Y cells assessed as cell viability at 5 uM incubated for 24 hrs followed by exposure to 6-OHDA by MTT assay relative to control; format: functional; conditions: read-out: Activity; how it was run: as §5
SH-SY5Y [24] = assay: Cytotoxicity against human SH-SY5Y cells assessed as cell viability at 5 uM by MTT assay relative to control; format: functional; conditions: read-out: Activity; how it was run: as §6
[25] = target: T4, Amine oxidase [flavin-containing] A (Homo sapiens, UniProt P21397); assay: Inhibition of recombinant MAO-A (unknown origin) at 20 uM preincubated for 30 mins followed substrate addition by Amplex Red reagent based fluorescence analysis relative to control; how it was run: as §3
T4 sequence (P21397 whole entry): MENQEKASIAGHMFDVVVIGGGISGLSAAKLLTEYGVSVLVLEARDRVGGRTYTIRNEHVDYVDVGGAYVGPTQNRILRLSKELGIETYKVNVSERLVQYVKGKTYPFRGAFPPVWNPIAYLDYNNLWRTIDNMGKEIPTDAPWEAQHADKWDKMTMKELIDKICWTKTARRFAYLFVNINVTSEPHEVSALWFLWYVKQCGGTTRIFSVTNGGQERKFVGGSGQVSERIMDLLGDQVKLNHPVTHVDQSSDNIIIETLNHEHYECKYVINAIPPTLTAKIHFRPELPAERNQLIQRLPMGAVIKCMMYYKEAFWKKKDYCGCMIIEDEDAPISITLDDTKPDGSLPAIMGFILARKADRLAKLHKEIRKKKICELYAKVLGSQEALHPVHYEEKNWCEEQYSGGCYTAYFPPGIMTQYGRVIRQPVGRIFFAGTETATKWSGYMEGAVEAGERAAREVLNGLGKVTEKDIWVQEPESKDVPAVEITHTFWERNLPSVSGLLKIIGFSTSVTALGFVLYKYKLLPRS

T1 sequence (P06276 whole entry): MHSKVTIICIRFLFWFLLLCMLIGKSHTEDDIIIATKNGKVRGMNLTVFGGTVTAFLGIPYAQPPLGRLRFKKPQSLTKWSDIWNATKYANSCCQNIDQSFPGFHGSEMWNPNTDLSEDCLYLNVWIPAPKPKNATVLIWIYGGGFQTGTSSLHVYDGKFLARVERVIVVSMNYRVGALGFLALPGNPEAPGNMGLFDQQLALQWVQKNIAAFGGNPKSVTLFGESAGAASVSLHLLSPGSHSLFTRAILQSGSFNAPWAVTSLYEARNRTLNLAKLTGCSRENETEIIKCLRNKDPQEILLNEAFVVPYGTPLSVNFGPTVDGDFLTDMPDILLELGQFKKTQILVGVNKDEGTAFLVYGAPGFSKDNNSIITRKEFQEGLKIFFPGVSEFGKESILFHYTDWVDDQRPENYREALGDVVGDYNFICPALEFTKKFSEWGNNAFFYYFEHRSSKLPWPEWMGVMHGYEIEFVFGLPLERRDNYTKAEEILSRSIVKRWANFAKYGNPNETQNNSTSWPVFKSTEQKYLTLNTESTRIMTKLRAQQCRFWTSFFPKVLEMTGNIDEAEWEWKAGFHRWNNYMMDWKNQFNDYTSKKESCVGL
Sequence of Amyloid-beta precursor protein (Homo sapiens) (P05067 whole entry, the tested form may be a part): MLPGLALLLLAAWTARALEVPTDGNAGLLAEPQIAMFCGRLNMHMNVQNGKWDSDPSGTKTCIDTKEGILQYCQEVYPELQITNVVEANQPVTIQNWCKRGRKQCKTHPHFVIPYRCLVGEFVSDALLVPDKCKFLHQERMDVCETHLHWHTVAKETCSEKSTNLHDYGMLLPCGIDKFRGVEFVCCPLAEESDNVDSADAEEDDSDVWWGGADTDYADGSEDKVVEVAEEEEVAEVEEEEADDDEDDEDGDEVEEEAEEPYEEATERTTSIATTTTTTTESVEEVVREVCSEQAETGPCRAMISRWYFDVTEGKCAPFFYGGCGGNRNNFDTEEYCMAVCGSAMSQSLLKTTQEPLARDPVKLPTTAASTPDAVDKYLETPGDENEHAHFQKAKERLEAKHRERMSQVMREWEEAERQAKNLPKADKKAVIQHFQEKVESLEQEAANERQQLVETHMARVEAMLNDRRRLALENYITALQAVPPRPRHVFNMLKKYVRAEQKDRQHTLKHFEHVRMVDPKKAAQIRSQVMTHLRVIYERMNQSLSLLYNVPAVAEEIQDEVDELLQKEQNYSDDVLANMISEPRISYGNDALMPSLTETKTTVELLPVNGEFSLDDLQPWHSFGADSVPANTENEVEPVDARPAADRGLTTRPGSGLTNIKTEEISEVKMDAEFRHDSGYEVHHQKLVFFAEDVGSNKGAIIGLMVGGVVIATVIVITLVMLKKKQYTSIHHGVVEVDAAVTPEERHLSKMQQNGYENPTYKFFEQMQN
T3 sequence (P22303 whole entry): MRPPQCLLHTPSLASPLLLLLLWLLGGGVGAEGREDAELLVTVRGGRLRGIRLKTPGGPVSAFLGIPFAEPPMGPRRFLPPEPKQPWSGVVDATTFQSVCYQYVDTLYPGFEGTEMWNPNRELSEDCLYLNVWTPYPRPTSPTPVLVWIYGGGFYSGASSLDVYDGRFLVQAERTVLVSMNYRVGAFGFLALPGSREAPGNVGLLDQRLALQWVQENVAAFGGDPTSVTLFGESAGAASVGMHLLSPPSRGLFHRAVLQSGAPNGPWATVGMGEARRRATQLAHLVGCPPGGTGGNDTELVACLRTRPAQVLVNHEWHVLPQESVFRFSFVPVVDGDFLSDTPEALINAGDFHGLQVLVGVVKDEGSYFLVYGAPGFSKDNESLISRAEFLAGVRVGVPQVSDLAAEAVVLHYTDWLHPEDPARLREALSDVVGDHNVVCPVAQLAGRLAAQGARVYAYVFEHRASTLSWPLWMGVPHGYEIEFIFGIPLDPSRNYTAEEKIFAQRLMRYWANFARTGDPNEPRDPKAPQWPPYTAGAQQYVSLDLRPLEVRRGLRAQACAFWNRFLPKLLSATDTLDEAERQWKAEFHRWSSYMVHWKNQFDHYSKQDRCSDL

Row | SMILES | inhibition (Cholinesterase [1]) | inhibition [2] | inhibition [3] | inhibition at 20 µM [4] | inhibition at 20 µM [25] | further results
1 | C#CCCCOc1c(CN2CCOCC2)cc(-c2cc(=O)c3ccccc3o2)cc1CN1CCOCC1 | 1% | 26.9% | 23.9% | 18.1% | – | –
2 | C#CCOc1c(CN2CCCCC2)cc(-c2cc(=O)c3ccccc3o2)cc1OC | 89.9% | 28.5% | 22.4% | 50.8% | – | inhibition at 1 µM (SH-SY5Y [5]): 82.8%; viability at 25 µM (SH-SY5Y [6]): 46.9%; Activity (SH-SY5Y [7]): Not toxic; IC50 [8]: 19.6 µM; IC50 (Cholinesterase [9]): 1.95 µM; Activity [10]: 58.9%; viability at 1 µM (SH-SY5Y [11]): 51.9%; Activity [12]: 32.6%; Activity (Acetylcholinesterase [13]): 47.2%; Activity (Acetylcholinesterase [14]): 33.1%; viability at 25 µM (SH-SY5Y [15]): 91.9%; viability at 1 µM (SH-SY5Y [16]): 97.1%; Activity (Acetylcholinesterase [17]): 25.3%; Activity (Acetylcholinesterase [18]): 71.3%; inhibition at 25 µM (SH-SY5Y [19]): 47%; Activity [20]: 14%; inhibition at 5 µM (SH-SY5Y [21]): 51%; Activity [22]: 76.3%; viability at 5 µM (SH-SY5Y [23]): 49.4%; viability at 5 µM (SH-SY5Y [24]): 94.4%
3 | C#CCCCOc1c(CN2CCCCC2)cc(-c2cc(=O)c3ccccc3o2)cc1OC | 21.6% | – | – | 15.6% | 0.75% | –
4 | C#CCCCOc1c(CN(C)Cc2ccccc2)cc(-c2cc(=O)c3ccccc3o2)cc1OC | 17.6% | – | – | 17.5% | – | –
5 | C#CCOc1c(CN2CCOCC2)cc(-c2cc(=O)c3ccccc3o2)cc1OC | 1.17% | 40.4% | 36.1% | 15.1% | – | –
6 | C#CCCCOc1c(CN2CCOCC2)cc(-c2cc(=O)c3ccccc3o2)cc1OC | 3.35% | – | – | 18.8% | – | –
7 | C#CCCCOc1c(CN2CCN(c3ccccc3)CC2)cc(-c2cc(=O)c3ccccc3o2)cc1OC | 1.69% | – | – | 13.1% | 2.6% | –
8 | C#CCCCOc1c(CN2CCc3ccccc3C2)cc(-c2cc(=O)c3ccccc3o2)cc1OC | 51.5% | – | – | 19.8% | 11.3% | IC50 (Cholinesterase [9]): 18.9 µM
9 | C#CCCOc1c(CN2CCN(c3ccccc3)CC2)cc(-c2cc(=O)c3ccccc3o2)cc1OC | 1.63% | – | – | 35.4% | 9.14% | –
10 | C#CCCCOc1c(CN2CCCCC2)cc(-c2cc(=O)c3ccccc3o2)cc1OCC | 3.36% | – | – | 15.6% | – | –
